According to ChEMBL document CHEMBL1159028, “Antimicrobial agents from Licaria puchuri-major and their synergistic effect with polygodial” (1992):
Values after ≈ are worked out from the molar mass of the structure shown.

Key:
Format in all cases: functional
[1] = tested on: Corynebacterium ammoniagenes; experiment: Antimicrobial activity against Brevibacterium ammoniagenes ATCC 6872 after 2 days by twofold serial broth dilution method; conditions: ATCC 6872, 48 h
In short: (§1)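 ATCC strains were revived from freeze-dried stock, then grown in medium of 0.8% nutrient broth, 0.5% yeast extract and 0.1% glucose. Twofold serial broth dilution used compound in DMF (1% DMF final), with a top concentration of 800 µg/ml. Cultures were stationary for 2 days, and growth was read as turbidity at OD 660 nm. MIC was the lowest concentration with no growth.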

Cyberlindnera jadinii = experiment: Antimicrobial activity against Candida utilis ATCC 9226 after 2 days by twofold serial broth dilution method; conditions: Williopsis jadinii, ATCC 9226, 48 h
In short: (§2)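 Yeasts were grown in 2.5% malt extract broth. Twofold serial broth dilution used compound in DMF (1% DMF final), with a top concentration of 800 µg/ml. After 2 days of stationary culture, turbidity was read at OD 660 nm. MIC was the lowest concentration with no growth. Checkerboard combinations with polygodial were tested at least twice per fungus.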

Bacillus subtilis = experiment: Antimicrobial activity against Bacillus subtilis ATCC 9372 after 2 days by twofold serial broth dilution method; conditions: ATCC 9372, 48 h; in short: as §1
Escherichia coli = experiment: Antimicrobial activity against Escherichia coli ATCC 9637 after 2 days by twofold serial broth dilution method; conditions: ATCC 9637, 48 h; in short: as §1
Klebsiella aerogenes = experiment: Antimicrobial activity against Enterobacter aerogenes ATCC 13048 after 2 days by twofold serial broth dilution method; conditions: ATCC 13048, 48 h; in short: as §1
Saccharomyces cerevisiae = experiment: Antimicrobial activity against Saccharomyces cerevisiae ATCC 7754 after 2 days by twofold serial broth dilution method; conditions: ATCC 7754, 48 h; in short: as §2
Penicillium chrysogenum = experiment: Antimicrobial activity against Penicillium chrysogenum ATCC 10106 after 5 days by twofold serial broth dilution method; conditions: ATCC 10106, 120 h
In short: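 Mould was grown in 2.5% malt extract broth with shaking. Compound in DMF (1% final) was serially diluted twofold, to a maximum of 800 µg/ml. Growth was judged by eye after 5 days. MIC was the lowest concentration showing no growth.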

Malassezia furfur = experiment: Antimicrobial activity against Pityrosporum ovale ATCC 14521 by twofold serial broth dilution method
In short: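 Medium: 1% bactopeptone, 0.5% yeast extract, 1% glucose and 0.1% corn oil. Twofold broth dilution used compound in DMF (1% final), with a top concentration of 800 µg/ml. Culture was stationary for 2 days, and growth was scored visually. MIC was the lowest concentration without growth. Checkerboard combinations with polygodial were tested at least twice.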

Cutibacterium acnes = experiment: Antimicrobial activity against Propionibacterium acnes ATCC 11827 after 2 days by twofold serial broth dilution method; conditions: ATCC 11827, 48 h; in short: as §1
Pseudomonas aeruginosa = experiment: Antimicrobial activity against Pseudomonas aeruginosa ATCC 10145 after 2 days by twofold serial broth dilution method; conditions: ATCC 10145, 48 h; in short: as §1
Streptococcus mutans = experiment: Antimicrobial activity against Streptococcus mutans ATCC 25175 after 2 days by twofold serial broth dilution method; conditions: ATCC 25175, 48 h
In short: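 ATCC strain grown in 3.7% brain heart infusion broth. Twofold serial broth dilution used compound dissolved in DMF (1% DMF final), with a top concentration of 800 µg/ml. After 2 days of stationary culture, growth was read as turbidity at OD 660 nm. MIC was the lowest concentration with no growth.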

Staphylococcus aureus = experiment: Antimicrobial activity against Staphylococcus aureus ATCC 12598 after 2 days by twofold serial broth dilution method; conditions: ATCC 12598, 48 h; in short: as §1

Compound | MIC [1] | MIC (Cyberlindnera jadinii) | MIC (Bacillus subtilis) | MIC (Escherichia coli) | MIC (Klebsiella aerogenes) | MIC (Saccharomyces cerevisiae) | MIC (Penicillium chrysogenum) | MIC (Malassezia furfur) | MIC (Cutibacterium acnes) | MIC (Pseudomonas aeruginosa) | MIC (Streptococcus mutans) | MIC (Staphylococcus aureus)
CC1=CC[C@@H](C(C)(C)O)CC1 [ALPHA-TERPINEOL] | > 800 µg/mL | 800 µg/mL (≈ 5.19 mM) | 800 µg/mL (≈ 5.19 mM) | 800 µg/mL (≈ 5.19 mM) | > 800 µg/mL | 800 µg/mL (≈ 5.19 mM) | 400 µg/mL (≈ 2.59 mM) | 400 µg/mL (≈ 2.59 mM) | 100 µg/mL (≈ 0.648 mM) | > 800 µg/mL | 400 µg/mL (≈ 2.59 mM) | > 800 µg/mL
C/C=C/c1ccc(OC)cc1 [ANETHOLE] | 200 µg/mL (≈ 1.35 mM) | 200 µg/mL (≈ 1.35 mM) | 400 µg/mL (≈ 2.7 mM) | 200 µg/mL (≈ 1.35 mM) | > 800 µg/mL | 200 µg/mL (≈ 1.35 mM) | > 800 µg/mL | 100 µg/mL (≈ 0.675 mM) | 100 µg/mL (≈ 0.675 mM) | > 800 µg/mL | 200 µg/mL (≈ 1.35 mM) | > 800 µg/mL
C=C1CC/C=C(/C)CC[C@@H]2[C@@H]1CC2(C)C [CARYOPHYLLENE] | 100 µg/mL (≈ 0.489 mM) | > 800 µg/mL | 50 µg/mL (≈ 0.245 mM) | > 800 µg/mL | > 800 µg/mL | > 800 µg/mL | > 800 µg/mL | > 800 µg/mL | 6.25 µg/mL (≈ 0.0306 mM) | > 800 µg/mL | > 800 µg/mL | > 800 µg/mL
C=C(C)[C@H]1CC=C(C)CC1 [D-LIMONENE] | > 800 µg/mL | 200 µg/mL (≈ 1.47 mM) | 800 µg/mL (≈ 5.87 mM) | > 800 µg/mL | > 800 µg/mL | 50 µg/mL (≈ 0.367 mM) | > 800 µg/mL | 200 µg/mL (≈ 1.47 mM) | 50 µg/mL (≈ 0.367 mM) | > 800 µg/mL | 100 µg/mL (≈ 0.734 mM) | > 800 µg/mL
CCCCCCCCCCCC(=O)O [DODECANOATE] | > 800 µg/mL | > 800 µg/mL | > 800 µg/mL | > 800 µg/mL | > 800 µg/mL | > 800 µg/mL | > 800 µg/mL | > 800 µg/mL | 50 µg/mL (≈ 0.25 mM) | > 800 µg/mL | > 800 µg/mL | > 800 µg/mL
CC12CCC(CC1)C(C)(C)O2 [EUCALYPTOL] | > 800 µg/mL | > 800 µg/mL | > 800 µg/mL | > 800 µg/mL | > 800 µg/mL | > 800 µg/mL | > 800 µg/mL | > 800 µg/mL | 800 µg/mL (≈ 5.19 mM) | > 800 µg/mL | > 800 µg/mL | > 800 µg/mL
C=CCc1ccc(O)c(OC)c1 [EUGENOL] | 800 µg/mL (≈ 4.87 mM) | 800 µg/mL (≈ 4.87 mM) | 400 µg/mL (≈ 2.44 mM) | 400 µg/mL (≈ 2.44 mM) | > 800 µg/mL | 800 µg/mL (≈ 4.87 mM) | 200 µg/mL (≈ 1.22 mM) | 100 µg/mL (≈ 0.609 mM) | 50 µg/mL (≈ 0.304 mM) | > 800 µg/mL | 400 µg/mL (≈ 2.44 mM) | 800 µg/mL (≈ 4.87 mM)
CC1=CCC(C(C)C)=CC1 [GAMMA-TERPINENE] | > 800 µg/mL | 100 µg/mL (≈ 0.734 mM) | > 800 µg/mL | > 800 µg/mL | > 800 µg/mL | 50 µg/mL (≈ 0.367 mM) | > 800 µg/mL | 800 µg/mL (≈ 5.87 mM) | 50 µg/mL (≈ 0.367 mM) | > 800 µg/mL | 100 µg/mL (≈ 0.734 mM) | > 800 µg/mL
CC(C)=CCC/C(C)=C/CO [GERANIOL] | 400 µg/mL (≈ 2.59 mM) | 400 µg/mL (≈ 2.59 mM) | 400 µg/mL (≈ 2.59 mM) | 800 µg/mL (≈ 5.19 mM) | > 800 µg/mL | 400 µg/mL (≈ 2.59 mM) | 200 µg/mL (≈ 1.3 mM) | 100 µg/mL (≈ 0.648 mM) | 200 µg/mL (≈ 1.3 mM) | > 800 µg/mL | 200 µg/mL (≈ 1.3 mM) | 800 µg/mL (≈ 5.19 mM)
C=CC(C)(O)CCC=C(C)C (centres undefined) [LINALOOL] | 800 µg/mL (≈ 5.19 mM) | 400 µg/mL (≈ 2.59 mM) | 800 µg/mL (≈ 5.19 mM) | > 800 µg/mL | > 800 µg/mL | 800 µg/mL (≈ 5.19 mM) | 800 µg/mL (≈ 5.19 mM) | 400 µg/mL (≈ 2.59 mM) | 200 µg/mL (≈ 1.3 mM) | > 800 µg/mL | 400 µg/mL (≈ 2.59 mM) | > 800 µg/mL
C=CCc1ccc(OC)c(OC)c1 [METHYLEUGENOL] | 800 µg/mL (≈ 4.49 mM) | 800 µg/mL (≈ 4.49 mM) | 800 µg/mL (≈ 4.49 mM) | 800 µg/mL (≈ 4.49 mM) | > 800 µg/mL | 800 µg/mL (≈ 4.49 mM) | 800 µg/mL (≈ 4.49 mM) | 200 µg/mL (≈ 1.12 mM) | 200 µg/mL (≈ 1.12 mM) | > 800 µg/mL | 400 µg/mL (≈ 2.24 mM) | 800 µg/mL (≈ 4.49 mM)
CC1(C)CCC[C@]2(C)[C@@H](C=O)C(C=O)=CC[C@@H]12 [POLYGODIAL] | – | 6.25 µg/mL (≈ 0.0267 mM) | – | – | – | 3.13 µg/mL (≈ 0.0134 mM) | – | 50 µg/mL (≈ 0.213 mM) | – | – | – | –
C=CCc1ccc2c(c1)OCO2 [SAFROLE] | > 800 µg/mL | 200 µg/mL (≈ 1.23 mM) | 400 µg/mL (≈ 2.47 mM) | 400 µg/mL (≈ 2.47 mM) | > 800 µg/mL | 200 µg/mL (≈ 1.23 mM) | > 800 µg/mL | 100 µg/mL (≈ 0.617 mM) | 50 µg/mL (≈ 0.308 mM) | > 800 µg/mL | 100 µg/mL (≈ 0.617 mM) | > 800 µg/mL
CC1=CCC(O)(C(C)C)CC1 (centres undefined) [TERPINEOL] | > 800 µg/mL | 800 µg/mL (≈ 5.19 mM) | > 800 µg/mL | > 800 µg/mL | > 800 µg/mL | 800 µg/mL (≈ 5.19 mM) | 800 µg/mL (≈ 5.19 mM) | 100 µg/mL (≈ 0.648 mM) | 800 µg/mL (≈ 5.19 mM) | > 800 µg/mL | > 800 µg/mL | > 800 µg/mL
